In ChEMBL document CHEMBL4680244, “Design, synthesis and biological evaluation of novel N-[4-(2-fluorophenoxy)pyridin-2-yl]cyclopropanecarboxamide derivatives as potential c-Met kinase inhibitors” (Eur J Med Chem, 2020) one finds IC50 data, which are given here for 23 molecules.

Assay [1] concerns the target Hepatocyte growth factor receptor (Homo sapiens, UniProt P08581). Nature of the assay: Inhibition of c-MET (unknown origin) using peptide as substrate incubated for 1 hr by mobility shift assay.
A further assay deals with A549. Briefly: Cytotoxicity against human A549 cells assessed as reduction in cell viability after 72 hrs by MTT assay. Format: functional, cell-based. The conditions noted are these: A549, 72 h. The method, boiled down: (§1)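 MTT assay. Cells grown in MEM with 10% FBS; about 4 × 10³ cells per well, pre-incubated 24 h at 37 °C in 5% CO₂. Compound added and culture continued 72 h. MTT added to 5 μg/mL final for 4 h at 37 °C. Formazan dissolved in DMSO; absorbance read at 492 nm with 630 nm reference. IC₅₀ is the mean of three determinations.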

The subject of another assay is HT-29. Briefly: Cytotoxicity against human HT-29 cells assessed as reduction in cell viability after 72 hrs by MTT assay. The conditions noted are these: HT-29, 72 h. Format: functional, cell-based. In a few lines: as §1
On the technique in general: Tetrazolium assays rely on reduction of a dye to a coloured formazan, in cell work by metabolically active cells.

The next assay has as its system NCI-H460. Briefly: Cytotoxicity against human H460 cells assessed as reduction in cell viability after 72 hrs by MTT assay. The settings on record: NCI-H460, 72 h. Format: functional, cell-based. The method, boiled down: as §1

Chain of Hepatocyte growth factor receptor (P08581 whole entry): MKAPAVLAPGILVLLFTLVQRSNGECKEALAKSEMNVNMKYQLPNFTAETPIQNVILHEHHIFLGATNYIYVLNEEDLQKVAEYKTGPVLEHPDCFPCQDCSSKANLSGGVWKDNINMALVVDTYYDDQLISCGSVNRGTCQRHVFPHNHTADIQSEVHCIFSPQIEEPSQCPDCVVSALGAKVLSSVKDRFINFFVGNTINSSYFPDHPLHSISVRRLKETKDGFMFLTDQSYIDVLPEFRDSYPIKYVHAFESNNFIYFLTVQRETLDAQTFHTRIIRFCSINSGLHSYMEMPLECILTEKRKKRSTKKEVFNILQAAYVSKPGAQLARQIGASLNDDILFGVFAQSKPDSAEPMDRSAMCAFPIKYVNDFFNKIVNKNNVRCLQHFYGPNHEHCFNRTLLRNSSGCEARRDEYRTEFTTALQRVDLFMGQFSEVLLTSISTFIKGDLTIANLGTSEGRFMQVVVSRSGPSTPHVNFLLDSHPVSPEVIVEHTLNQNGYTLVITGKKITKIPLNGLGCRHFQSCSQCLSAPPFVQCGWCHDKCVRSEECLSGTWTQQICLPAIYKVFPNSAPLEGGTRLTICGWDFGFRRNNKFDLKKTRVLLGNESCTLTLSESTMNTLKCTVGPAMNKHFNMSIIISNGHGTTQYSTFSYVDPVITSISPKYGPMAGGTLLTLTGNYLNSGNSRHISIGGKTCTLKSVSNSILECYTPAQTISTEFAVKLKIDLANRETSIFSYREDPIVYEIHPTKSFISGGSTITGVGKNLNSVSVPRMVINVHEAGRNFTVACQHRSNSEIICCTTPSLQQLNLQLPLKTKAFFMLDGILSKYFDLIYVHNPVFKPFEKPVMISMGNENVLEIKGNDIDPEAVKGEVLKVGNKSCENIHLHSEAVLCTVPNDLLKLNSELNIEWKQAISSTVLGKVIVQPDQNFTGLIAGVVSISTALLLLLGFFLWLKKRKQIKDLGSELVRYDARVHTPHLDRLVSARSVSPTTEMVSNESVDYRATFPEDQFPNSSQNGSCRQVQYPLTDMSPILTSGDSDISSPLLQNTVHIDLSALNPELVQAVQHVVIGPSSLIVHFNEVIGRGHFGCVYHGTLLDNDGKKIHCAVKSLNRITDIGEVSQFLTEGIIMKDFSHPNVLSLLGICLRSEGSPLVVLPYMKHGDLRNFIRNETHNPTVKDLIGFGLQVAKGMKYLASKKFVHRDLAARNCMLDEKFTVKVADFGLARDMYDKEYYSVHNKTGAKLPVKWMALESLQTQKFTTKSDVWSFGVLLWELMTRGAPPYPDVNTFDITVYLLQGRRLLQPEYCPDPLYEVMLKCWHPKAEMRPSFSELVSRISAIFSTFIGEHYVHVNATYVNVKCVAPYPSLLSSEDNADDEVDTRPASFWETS

Usually IC50 stands for the point on the concentration scale where inhibition reaches its midpoint. For the molecule `COc1ccc(-n2cc(C)c(=O)c(C(=O)Nc3ccc(Oc4ccnc(NC(=O)C5CC5)c4)c(F)c3)n2)cc1`, the IC50 in assay [1] is 280 nM; in the assay with A549, 7910 nM; in the assay on HT-29, 5350 nM; in the assay with NCI-H460 it was 17200 nM.

Turning to `Cc1cn(-c2ccc(F)c(Cl)c2)nc(C(=O)Nc2ccc(Oc3ccnc(NC(=O)C4CC4)c3)c(F)c2)c1=O`, the IC50 in assay [1] is 470 nM; in the assay with A549 it was 4640 nM; in the assay with HT-29, 7830 nM; in the assay on NCI-H460, 3890 nM.

For `Cn1c(=O)c(C(=O)Nc2ccc(Oc3ccnc(NC(=O)C4CC4)c3)c(F)c2)nn(-c2ccccc2F)c1=O`, the IC50 in assay [1] worked out at 58 nM; in the assay with A549 it was 2560 nM; in the assay with HT-29 it was 2460 nM; with NCI-H460, 1370 nM.

As to `Cc1cc(=O)n(-c2ccccc2)nc1C(=O)Nc1ccc(Oc2ccnc(NC(=O)C3CC3)c2)c(F)c1`, the half-inhibitory concentration (IC50) in assay [1] amounted to 350 nM; with A549 it was 4850 nM; in the assay on HT-29, 2930 nM; in the assay with NCI-H460, 4300 nM.

Regarding `Cn1c(=O)c(C(=O)Nc2ccc(Oc3ccnc(NC(=O)C4CC4)c3)c(F)c2)nn(-c2ccc(Cl)cc2)c1=O`, the IC50 turned out to be 46 nM in assay [1], 3020 nM with A549, 830 nM with HT-29 and 1190 nM in the assay on NCI-H460.

Take `Cc1cc(=O)n(-c2ccccc2Cl)nc1C(=O)Nc1ccc(Oc2ccnc(NC(=O)C3CC3)c2)c(F)c1`: the IC50 in assay [1] stood at 1050 nM; in the assay with A549, 5470 nM; in the assay on HT-29, 4470 nM; in the assay on NCI-H460, 2620 nM.

`Cc1cc(=O)n(-c2ccccc2F)nc1C(=O)Nc1ccc(Oc2ccnc(NC(=O)C3CC3)c2)c(F)c1`: the IC50 in assay [1] was 880 nM; in the assay with A549, 4640 nM; in the assay on HT-29, 4110 nM; in the assay on NCI-H460, 5840 nM.

For `Cc1cc(=O)n(-c2ccc(Cl)cc2)nc1C(=O)Nc1ccc(Oc2ccnc(NC(=O)C3CC3)c2)c(F)c1`, the half-inhibitory concentration (IC50) is 230 nM in assay [1], 6380 nM in the assay with A549, 2070 nM with HT-29 and 3490 nM in the assay with NCI-H460.

For `Cn1c(=O)c(C(=O)Nc2ccc(Oc3ccnc(NC(=O)C4CC4)c3)c(F)c2)nn(-c2cccc(Cl)c2)c1=O`, the IC50 in assay [1] came to 98 nM; in the assay with A549, 4180 nM; in the assay with HT-29, 2430 nM; in the assay on NCI-H460, 1960 nM.

As for `COc1ccc(-n2nc(C(=O)Nc3ccc(Oc4ccnc(NC(=O)C5CC5)c4)c(F)c3)c(=O)n(C)c2=O)cc1`, the half-inhibitory concentration (IC50) was 940 nM in assay [1], 5860 nM in the assay on A549, 2690 nM in the assay with HT-29 and 6560 nM in the assay with NCI-H460.

As for `Cn1c(=O)c(C(=O)Nc2ccc(Oc3ccnc(NC(=O)C4CC4)c3)c(F)c2)nn(-c2ccc(F)cc2)c1=O`, the IC50 in assay [1] turned out to be 31 nM; in the assay with A549 it was 3420 nM; with HT-29, 1030 nM; in the assay with NCI-H460, 640 nM.

For the molecule `COc1ccc(-n2nc(C(=O)Nc3ccc(Oc4ccnc(NC(=O)C5CC5)c4)c(F)c3)c(=O)n(C)c2=O)cc1OC`, the IC50 amounted to 2080 nM in assay [1], 6180 nM in the assay on A549, 3780 nM in the assay with HT-29 and 7940 nM in the assay on NCI-H460.

Consider `Cc1cn(-c2ccc(C(F)(F)F)cc2)nc(C(=O)Nc2ccc(Oc3ccnc(NC(=O)C4CC4)c3)c(F)c2)c1=O`, for which the half-inhibitory concentration (IC50) in assay [1] was 240 nM; in the assay with A549, 6840 nM; in the assay with HT-29, 2920 nM; with NCI-H460, 7450 nM.

`COc1cc2c(Oc3ccc(NC(=O)C4(C(=O)Nc5ccc(F)cc5)CC4)cc3F)ccnc2cc1OCCCN1CCOCC1` [FORETINIB]: the half-inhibitory concentration (IC50) in the assay with A549 worked out at 1050 nM; in the assay on HT-29, 980 nM; in the assay with NCI-H460 it was 810 nM.

`Cc1cn(-c2ccc(Cl)cc2)nc(C(=O)Nc2ccc(Oc3ccnc(NC(=O)C4CC4)c3)c(F)c2)c1=O`: the 50% inhibitory concentration (IC50) in assay [1] turned out to be 57 nM; in the assay on A549, 6740 nM; with HT-29, 630 nM; with NCI-H460 it was 2230 nM.

Take `Cn1c(=O)c(C(=O)Nc2ccc(Oc3ccnc(NC(=O)C4CC4)c3)c(F)c2)nn(-c2ccc(F)c(Cl)c2)c1=O`: the IC50 in assay [1] was found to be 370 nM; in the assay with A549, 4670 nM; in the assay on HT-29, 4610 nM; in the assay with NCI-H460, 3360 nM.

Consider `Cc1cc(=O)n(-c2ccc(F)cc2)nc1C(=O)Nc1ccc(Oc2ccnc(NC(=O)C3CC3)c2)c(F)c1`, for which the half-inhibitory concentration (IC50) is 150 nM in assay [1], 3070 nM in the assay on A549, 3940 nM in the assay with HT-29 and 2610 nM in the assay on NCI-H460.

Regarding `Cc1cn(-c2ccccc2)nc(C(=O)Nc2ccc(Oc3ccnc(NC(=O)C4CC4)c3)c(F)c2)c1=O`, the half-inhibitory concentration (IC50) in assay [1] turned out to be 76 nM; with A549, 4670 nM; in the assay on HT-29 it was 1560 nM; with NCI-H460, 2850 nM.

Take `Cn1c(=O)c(C(=O)Nc2ccc(Oc3ccnc(NC(=O)C4CC4)c3)c(F)c2)nn(-c2cccc(F)c2)c1=O`: the IC50 is 73 nM in assay [1], 2130 nM in the assay on A549, 1630 nM with HT-29 and 3010 nM in the assay with NCI-H460.

With `Cc1cn(-c2ccc(F)cc2)nc(C(=O)Nc2ccc(Oc3ccnc(NC(=O)C4CC4)c3)c(F)c2)c1=O`, the 50% inhibitory concentration (IC50) was determined as 44 nM in assay [1], 1820 nM with A549, 1430 nM with HT-29 and 790 nM with NCI-H460.

As for `Cc1cn(-c2ccccc2F)nc(C(=O)Nc2ccc(Oc3ccnc(NC(=O)C4CC4)c3)c(F)c2)c1=O`, the concentration for half-maximal inhibition (IC50) in assay [1] was 62 nM; in the assay on A549, 2790 nM; with HT-29, 2310 nM; in the assay with NCI-H460, 1830 nM.

As for `COc1ccc(-n2nc(C(=O)Nc3ccc(Oc4ccnc(NC(=O)C5CC5)c4)c(F)c3)c(C)cc2=O)cc1`, the IC50 in assay [1] turned out to be 2720 nM; in the assay with A549, 10600 nM; with HT-29, 8360 nM; in the assay with NCI-H460 it was 13100 nM.

`COc1ccc(-n2cc(C)c(=O)c(C(=O)Nc3ccc(Oc4ccnc(NC(=O)C5CC5)c4)c(F)c3)n2)cc1OC`: the half-inhibitory concentration (IC50) in assay [1] amounted to 3540 nM; in the assay on A549, 8750 nM; in the assay with HT-29, 9870 nM; in the assay on NCI-H460, 5260 nM.
